These results are taken from ChEMBL document CHEMBL4028805, “Phenylthiazole Antibacterial Agents Targeting Cell Wall Synthesis Exhibit Potent Activity in Vitro and in Vivo against Vancomycin-Resistant Enterococci” (J Med Chem, 2017).

Converted amounts (≈) assume the structure as drawn. The source made the active and inactive calls. The rule behind the calls is not given here.

The subject of data set [1] is Acinetobacter baumannii. The data set can be described thus: Antibacterial activity against Acinetobacter baumanii ATCC 19606 after 18 to 22 hrs in absence of colistin by broth microdilution method. As to conditions: ATCC 19606 = CIP 70.34 = JCM 6841. Format: functional. The procedure, abridged: (§1)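 Broth microdilution per CLSI guidelines. Gram-negatives grown in TSB. Each strain tested alone and again with colistin at ¼ × MIC to permeabilize the outer membrane. Plates incubated at 37 °C for 18–22 h. MIC read as the lowest concentration showing no visible growth.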

For data set [2], the system named is Pseudomonas aeruginosa. The data set can be described thus: Antibacterial activity against Pseudomonas aeruginosa ATCC 15442 after 18 to 22 hrs in absence of colistin by broth microdilution method. Format: functional.
Data set [3] has as its system Escherichia coli. The data set can be described thus: Antibacterial activity against Escherichia coli 1411 harboring delta-acrAB after 18 to 22 hrs in absence of colistin by broth microdilution method. Format: functional.
The subject of data set [4] is Acinetobacter baumannii. The data set can be described thus: Antibacterial activity against Acinetobacter baumanii ATCC 19606 after 18 to 22 hrs in presence of 1/4 times MIC colistin by broth microdilution method. Format: functional. As to conditions: ATCC 19606 = CIP 70.34 = JCM 6841. The procedure, abridged:
as §1

The test system of another data set is Enterobacter cloacae. The data set can be described thus: Antibacterial activity against Enterobacter cloacae BAA-1154 after 18 to 22 hrs in presence of 1/4 times MIC colistin by broth microdilution method. Format: functional. The procedure, abridged:
as §1

Data set [5] deals with Pseudomonas aeruginosa. The data set can be described thus: Antibacterial activity against Pseudomonas aeruginosa ATCC 15442 after 18 to 22 hrs in presence of 1/4 times MIC colistin by broth microdilution method. Format: functional. The method in brief:
as §1

The test system of another data set is Staphylococcus aureus. The data set can be described thus: Antibacterial against Methicillin-Resistant Staphylococcus aureus after 18 to 20 hrs by broth microdilution method. Format: functional.
Data set [6] deals with Enterococcus faecium. The data set can be described thus: Bactericidal activity against vancomycin-resistant Enterococcus faecium ATCC 700221 at 4 times MIC after 2 hrs by time-kill assay. Format: functional. The method in brief:
(§2)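 Late-log cells diluted to ~5 × 10^6 CFU/mL and exposed in triplicate to 4 × MIC, in TSB (E. faecalis HM-201) or BHI (E. faecium ATCC 700221) at 37 °C. Sampled at 0, 2, 4, 6, 8, 10, 12 and 24 h, diluted serially in PBS and plated on TSA or BHI agar. CFU/mL counted after 18–22 h. DMSO served as negative control.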

In data set [7] the test system is Enterococcus faecium. The data set can be described thus: Bactericidal activity against vancomycin-resistant Enterococcus faecium ATCC 700221 assessed as bacterial regrowth at 4 times MIC after 22 hrs by time-kill assay. Format: functional. The procedure, abridged: as §2
The test system of another data set is HRT-18 cell line. The data set can be described thus: Cytotoxicity against human HRT18 cells assessed as reduction in cell viability at 20 ug/ml after 24 hrs by MTS assay. Format: cell-based. To be noted: hrt-18, 24 h. The procedure, abridged:
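HRT-18 cells maintained in RPMI-1640 with 10% fetal horse serum at 37 °C, 5% CO2. Exposed to 5, 10, 20 or 40 μg/mL for 2 or 24 h, then MTS added and absorbance read at 490 nm. Viability expressed relative to untreated cells, n ≥ 3, one-way ANOVA with Dunnett's test.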

The subject of data set [8] is Enterococcus faecalis. The data set can be described thus: Antibacterial activity against Enterococcus faecalis ATCC 31975 at 4 to 8 times MIC after 48 hrs by broth microdillution method. Format: functional. The procedure, abridged: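 Single-step resistance selection. Cultures of 5 × 10^8 to 5 × 10^10 CFU/mL spread on TSA containing compound at 2×, 4× or 8× MIC and incubated aerobically at 37 °C for 48 h. Colony MICs rechecked by broth microdilution. Frequency calculated as resistant colonies per inoculum.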

The subject of data set [9] is Escherichia coli. The data set can be described thus: Antibacterial activity against tolC deficient Escherichia coli assessed as cell lysis at 25 ug/ml after 30 mins in presence of sucrose by FM4-64/DAPI/SYTOX Green staining-based deconvolution microscopic analysis. Format: functional.
For data set [10], the system named is Escherichia coli. The data set can be described thus: Antibacterial activity against tolC deficient Escherichia coli assessed as cell shape defects at 25 ug/ml after 30 mins in presence of sucrose by FM4-64/DAPI/SYTOX Green staining-based deconvolution microscopic analysis. Format: functional.
The subject of the next data set is Bacillus subtilis. The data set can be described thus: Antibacterial activity against Bacillus subtilis assessed as bending of cells at 5 times MIC after 2 hrs in presence of methylsulfonyl methane by phase contrast microscopic analysis. Format: functional. The method in brief:
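B. subtilis grown in LB at 37 °C to OD600 ~0.2, then treated at 5 × MIC with MSM for osmotic stabilisation. At 2 h, stained with FM 4-64 (1 μg/mL), DAPI (1 μg/mL) and SYTOX Green (1 μg/mL). Imaged by deconvolution fluorescence and phase contrast microscopy.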

Data set [11] is described as follows: Inhibition of Escherichia coli UPPP expressed in Escherichia coli C41(DE3) using FPP as substrate preincubated for 15 mins followed by substrate addition measured after 20 mins by malachite green assay. The method in brief:
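Purified E. coli UPPP (0.125 μM) preincubated 15 min at room temperature with inhibitor (300 to 0.8 μM) in 50 mM HEPES, 150 mM NaCl, 10 mM MgCl2, 0.02% DDM, pH 7.5. Then 35 μM FPP added, 20 min at 37 °C. Released phosphate measured by malachite green at 620 nm after 30 min. IC50 from dose-response curves. Bacitracin used as control.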

For data set [12], the target named is T1, Farnesyl pyrophosphate synthase (Homo sapiens, UniProt P14324).
T1 sequence (P14324 whole entry): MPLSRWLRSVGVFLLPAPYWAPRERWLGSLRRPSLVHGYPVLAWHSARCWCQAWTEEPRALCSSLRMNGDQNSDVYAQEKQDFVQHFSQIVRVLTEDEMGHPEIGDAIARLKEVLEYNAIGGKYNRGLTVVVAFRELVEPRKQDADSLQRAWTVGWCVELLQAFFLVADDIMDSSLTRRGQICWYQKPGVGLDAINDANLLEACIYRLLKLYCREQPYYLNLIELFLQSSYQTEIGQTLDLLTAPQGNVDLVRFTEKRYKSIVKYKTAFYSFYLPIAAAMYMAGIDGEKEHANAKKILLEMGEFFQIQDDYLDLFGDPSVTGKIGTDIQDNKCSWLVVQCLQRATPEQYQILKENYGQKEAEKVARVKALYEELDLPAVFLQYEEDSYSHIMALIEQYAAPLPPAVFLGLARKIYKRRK
The data set can be described thus: Inhibition of human FPPS.

Data set [13] deals with Enterococcus faecium. The data set can be described thus: Potentiation of vancomycin-induced antibacterial activity against Enterococcus faecium ATCC 700221 assessed as fold reduction in vancomycin MIC preincubated for 30 mins followed by vancomycin addition measured after 18 to 21 hrs. Format: functional. The procedure, abridged: (§3)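 VRE suspensions at 5×10^5 CFU/mL preincubated with compound at ½ × MIC for 30 min at room temperature. […] Fold reduction calculated as vancomycin MIC alone over MIC in combination.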

The test system of data set [14] is Enterococcus faecalis. The data set can be described thus: Potentiation of vancomycin-induced antibacterial activity against Enterococcus faecalis HM-201 assessed as fold reduction in vancomycin MIC preincubated for 30 mins followed by vancomycin addition measured after 18 to 21 hrs. Format: functional. The method in brief: as §3
In data set [15] the test system is Enterococcus faecalis. The data set can be described thus: Potentiation of vancomycin-induced antibacterial activity against Enterococcus faecalis HM-934 assessed as fold reduction in vancomycin MIC preincubated for 30 mins followed by vancomycin addition measured after 18 to 21 hrs. Format: functional. The method in brief: as §3
The subject of data set [16] is Enterococcus faecium. The data set can be described thus: Potentiation of gentamicin-induced antibacterial activity against Enterococcus faecium ATCC 700221 assessed as gentamicin MIC preincubated for 30 mins followed by gentamicin addition measured after 18 to 21 hrs. Format: functional. The method in brief: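 Enterococcal suspensions at 5×10^5 CFU/mL preincubated with compound at ½ × MIC for 30 min at room temperature.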

Regarding `CCCCc1ccc(-c2nc(C)c(/C(C)=N/NC(=N)N)s2)cc1`, the MIC with Acinetobacter baumannii [1] is 8 µg/mL (≈ 24.3 µM); against Pseudomonas aeruginosa [2], 64 µg/mL (≈ 194 µM); against Escherichia coli [3], 4 µg/mL (≈ 12.1 µM); with Acinetobacter baumannii [4], 1 µg/mL; with Enterobacter cloacae, 1 µg/mL; with Pseudomonas aeruginosa [5], 1 µg/mL. The compound also returned an MIC against Staphylococcus aureus of 1.3 to 5.6 µg/mL (≈ 3.95 to 17 µM). Further, the result in the data set on Enterococcus faecium [6], with Enterococcus faecium [7], with Enterococcus faecalis [8], in the data set with Escherichia coli [9], in the data set with Escherichia coli [10] and in the data set with Bacillus subtilis was Active. In the data set on HRT-18 cell line, the Activity result is on record as “Non-Toxic”. In data set [11], this compound came in with an IC50 of 6 µM. In addition, in data set [12], the “inhibition (INH)” value is recorded as “Not Active”. In addition, the “fold change (FC)” value with Enterococcus faecium [13] was determined as 256. The outcome in the data set on Enterococcus faecalis [14], in the data set on Enterococcus faecalis [15] and with Enterococcus faecium [16] was inactive.
